Reference: ChEMBL document CHEMBL3351969, “Chalcone based azacarboline analogues as novel antitubulin agents: design, synthesis, biological evaluation and molecular modelling studies” (Eur J Med Chem, 2014)
Calls of active or inactive are those of the source. The rule behind the calls is not given here.

Key:
[1] = system: THP-1; assay: Cytotoxicity against human THP1 cells assessed as growth inhibition at 50 uM after 48 hrs by sulforhodamine B assay; format: functional; conditions: for inhibition of growth at 50 µM: THP-1, 48 h, read-out: GI
Method in brief: (§1)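 Single-point SRB screen at 50 µM. Cells were seeded and grown 24 h at 37°C in a CO2 incubator, then exposed to compound in complete medium for 48 h. Cells were fixed with 50% TCA for 1 h at 4°C, water-washed, and stained with 0.4% SRB in 1% acetic acid for 30 min. After 1% TCA washes, dye was dissolved in Tris-HCl (0.01 M, pH 10.4) and OD read at 540 nm.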

[2] = system: COLO 205; assay: Cytotoxicity against human COLO205 cells assessed as growth inhibition at 50 uM after 48 hrs by sulforhodamine B assay; format: functional; conditions: for inhibition of growth at 50 µM: COLO 205, 48 h, read-out: GI; method in brief: as §1
[3] = (§2) Cytotoxicity against human HCT116 cells assessed as growth inhibition at 50 uM after 48 hrs by sulforhodamine B assay; format: functional; conditions: HCT-116, 48 h, read-out: GI; method in brief: as §1
[4] = system: A549; assay: Cytotoxicity against human A549 cells assessed as growth inhibition at 50 uM after 48 hrs by sulforhodamine B assay; format: functional; conditions: for inhibition of growth at 50 µM: A549, 48 h, read-out: GI; method in brief: as §1
[5] = system: THP-1; assay: Cytotoxicity against human THP1 cells assessed as growth inhibition after 48 hrs by sulforhodamine B assay; format: functional, cell-based; conditions: THP-1, 48 h
Method in brief: (§3)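 SRB growth assay with compound dilutions over several concentrations. Cells were pre-grown 24 h at 37°C in a CO2 incubator, then exposed for 48 h. Cells were fixed with 50% TCA (1 h, 4°C) and stained with 0.4% SRB in 1% acetic acid for 30 min. Bound dye was solubilised in 0.01 M Tris-HCl (pH 10.4) and read at 540 nm. Percent inhibition versus untreated (blank-subtracted) was used to calculate IC50.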

[6] = system: COLO 205; assay: Cytotoxicity against human COLO205 cells assessed as growth inhibition after 48 hrs by sulforhodamine B assay; format: functional, cell-based; conditions: COLO 205, 48 h; method in brief: as §3
[7] = Cytotoxicity against human HCT116 cells assessed as growth inhibition after 48 hrs by sulforhodamine B assay; format: functional, cell-based; conditions: HCT-116, 48 h; method in brief: as §3
[8] = system: HCT-116; assay: as §2; format: functional; method in brief: as §1

Row | SMILES | inhibition of growth at 50 µM [1] [%] | inhibition of growth at 50 µM [2] [%] | inhibition of growth at 50 µM [3] [%] | inhibition of growth at 50 µM [4] [%] | growth inhibition (GI) [4] | IC50 [5] [µM] | IC50 [6] [µM] | IC50 [7] [µM] | growth inhibition (GI) [1] | growth inhibition (GI) [2] | growth inhibition (GI) [8]
1 | CC(=O)n1c2cccc(Cl)c2c2cc(-c3ccc[nH]3)nnc21 | 53 | 34 | 37 | 16 |  |  |  |  |  |  | 
2 | CC(=O)n1c2ccccc2c2cc(-c3ccc(Cl)cc3)nnc21 | 39 | 35 | 35 |  | inactive |  |  |  |  |  | 
3 | CC(=O)Nc1cccc(-c2cc3c4ccccc4n(C(C)=O)c3nn2)c1 | 49 | 47 | 48 |  | inactive |  |  |  |  |  | 
4 | COc1ccc(-c2cc3c4ccccc4n(C(C)=O)c3nn2)cc1 | 81 | 72 | 72 | 10 |  | 3.45 | 6.63 | 5.23 |  |  | 
5 | CC(=O)n1c2cccc(Cl)c2c2cc(-c3ccccc3)nnc21 | 50 | 22 | 29 |  | inactive |  |  |  |  |  | 
6 | CC(=O)n1c2cccc(I)c2c2cc(-c3ccc(Cl)cc3)nnc21 |  |  |  |  | inactive |  |  |  | inactive | inactive | inactive
7 | CC(=O)n1c2ccccc2c2cc(-c3ccccc3)nnc21 | 71 | 64 | 66 | 10 |  | 5.75 | 8.11 | 7.77 |  |  | 
8 | CC(=O)n1c2ccccc2c2cc(-c3ccc[nH]3)nnc21 | 78 | 68 | 72 | 12 |  | 4.28 | 7.23 | 6.14 |  |  | 
9 | CC(=O)n1c2cc(Br)cc(Br)c2c2cc(-c3ccc(F)cc3)nnc21 |  |  |  |  | inactive |  |  |  | inactive | inactive | inactive
10 | CC(=O)n1c2cccc(Cl)c2c2cc(-c3ccc([N+](=O)[O-])cc3)nnc21 | 14 |  |  |  | inactive |  |  |  |  | inactive | inactive
11 | CC(=O)n1c2ccccc2c2cc(-c3ccc(F)cc3)nnc21 | 42 | 40 | 36 |  | inactive |  |  |  |  |  | 
12 | CC(=O)Nc1ccccc1-c1cc2c3ccccc3n(C(C)=O)c2nn1 | 51 | 50 | 49 |  | inactive |  |  |  |  |  | 
13 | CC(=O)n1c2cccc(Cl)c2c2cc(-c3ccc(Cl)cc3)nnc21 | 19 | 12 | 17 | 5 |  |  |  |  |  |  | 
14 | CC(=O)n1c2ccccc2c2cc(-c3ccc([N+](=O)[O-])cc3)nnc21 | 19 | 17 | 19 |  | inactive |  |  |  |  |  | 
15 | CC(=O)n1c2cc(Br)cc(Br)c2c2cc(-c3ccc(Br)cc3)nnc21 |  |  |  |  | inactive |  |  |  | inactive | inactive | inactive
16 | CC(=O)n1c2cccc(Br)c2c2cc(-c3ccccc3)nnc21 | 27 |  |  |  | inactive |  |  |  |  | inactive | inactive
17 | CC(=O)n1c2cccc(Br)c2c2cc(-c3ccc([N+](=O)[O-])cc3)nnc21 |  |  |  |  | inactive |  |  |  | inactive | inactive | inactive
18 | CC(=O)n1c2cccc(I)c2c2cc(-c3ccc([N+](=O)[O-])cc3)nnc21 |  |  |  |  | inactive |  |  |  | inactive | inactive | inactive
19 | CC(=O)n1c2ccccc2c2cc(-c3ccc(Br)cc3)nnc21 | 25 | 20 | 24 |  | inactive |  |  |  |  |  | 
20 | COc1cc(-c2cc3c4c(Br)cccc4n(C(C)=O)c3nn2)cc(OC)c1OC | 59 | 36 | 43 | 17 |  |  |  |  |  |  | 

Row | SMILES | inhibition of growth at 50 µM [1] [%] | inhibition of growth at 50 µM [2] [%] | inhibition of growth at 50 µM [3] [%] | inhibition of growth at 50 µM [4] [%] | growth inhibition (GI) [4] | IC50 [5] [µM] | IC50 [6] [µM] | IC50 [7] [µM] | growth inhibition (GI) [1] | growth inhibition (GI) [2] | growth inhibition (GI) [8]
21 | COc1ccc(-c2cc3c4c(Br)cccc4n(C(C)=O)c3nn2)cc1 | 35 | 10 | 17 | 7 |  |  |  |  |  |  | 
22 | COc1ccc(-c2cc3c4c(I)cccc4n(C(C)=O)c3nn2)cc1 | 22 | 9 |  |  | inactive |  |  |  |  |  | inactive
23 | CC(=O)n1c2cccc(Br)c2c2cc(-c3ccc4ccccc4c3)nnc21 | 40 | 14 | 18 | 8 |  |  |  |  |  |  | 
24 | COc1ccc(-c2cc3c4c(I)cccc4n(C(C)=O)c3nn2)cc1OC | 33 | 14 | 13 | 11 |  |  |  |  |  |  | 
25 | CC(=O)n1c2cccc(Cl)c2c2cc(-c3ccc(Br)cc3)nnc21 | 15 | 10 |  |  | inactive |  |  |  |  |  | inactive
26 | COc1ccc(-c2cc3c4c(Cl)cccc4n(C(C)=O)c3nn2)cc1OC | 71 | 54 | 49 |  | inactive | 13.8 | 17.2 | 15.8 |  |  | 
27 | CC(=O)n1c2cccc(Cl)c2c2cc(-c3cccc4ccccc34)nnc21 | 65 | 40 | 44 | 18 |  | 14.1 | 18 | 15.7 |  |  | 
28 | COc1ccc(-c2cc3c4c(Cl)cccc4n(C(C)=O)c3nn2)cc1 | 60 | 39 | 36 | 14 |  | 14.9 | 18.2 | 16.9 |  |  | 
29 | CC(=O)n1c2cccc(I)c2c2cc(-c3ccc(Br)cc3)nnc21 |  |  |  |  | inactive |  |  |  | inactive | inactive | inactive
30 | CC(=O)n1c2cc(Br)cc(Br)c2c2cc(-c3cccc4ccccc34)nnc21 | 24 |  |  |  | inactive |  |  |  |  | inactive | inactive
31 | COc1cc(-c2cc3c4c(I)cccc4n(C(C)=O)c3nn2)cc(OC)c1OC | 40 | 24 | 23 | 19 |  |  |  |  |  |  | 
32 | CC(=O)n1c2cc(Br)cc(Br)c2c2cc(-c3ccc4ccccc4c3)nnc21 | 26 |  |  |  | inactive |  |  |  |  | inactive | inactive
33 | CC(=O)n1c2cccc(Br)c2c2cc(-c3cccc4ccccc34)nnc21 | 44 | 12 | 18 | 9 |  |  |  |  |  |  | 
34 | CC(=O)n1c2cccc(Br)c2c2cc(-c3ccc(Cl)cc3)nnc21 |  |  |  |  | inactive |  |  |  | inactive | inactive | inactive
35 | COc1ccc(-c2cc3c4c(Br)cccc4n(C(C)=O)c3nn2)cc1OC | 51 | 21 | 23 | 11 |  |  |  |  |  |  | 
36 | CC(=O)n1c2cccc(I)c2c2cc(-c3ccc4ccccc4c3)nnc21 | 25 |  |  |  | inactive |  |  |  |  | inactive | inactive
37 | CC(=O)n1c2cccc(I)c2c2cc(-c3cccc4ccccc34)nnc21 | 29 |  |  |  | inactive |  |  |  |  | inactive | inactive
38 | CC(=O)n1c2cccc(I)c2c2cc(-c3ccccc3)nnc21 | 20 |  |  |  | inactive |  |  |  |  | inactive | inactive
39 | CC(=O)n1c2cc(Br)cc(Br)c2c2cc(-c3ccccc3)nnc21 | 21 |  |  |  | inactive |  |  |  |  | inactive | inactive
40 | CC(=O)n1c2cccc(Br)c2c2cc(-c3ccc(Br)cc3)nnc21 |  |  |  |  | inactive |  |  |  | inactive | inactive | inactive
